The RNAGym collection of RNA variant scans (doi:10.1126/science.aae0568)
Fewer inactive variants are shown than the library holds.

B1: tRNA (parent)
chain: GUUCCGUUGGCGUAAUGGUAACGCGUCUCCCUCCUAAGGAGAAGACUGCGGGUUCGAGUCCCGUACGGAACG

Variants of: B1
Experiment: yeast fitness relative to wild type (ratio to wild type); higher = fitter; tRNA-Arg(CCU), competitive growth, 37 C, YPD
Outline: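 Variants of the tRNA-Arg(CCU) gene were chemically synthesised with a 3% per-site mutation rate across 69 sites and placed at the native genomic locus in Saccharomyces cerevisiae. Six parallel replicates of the pooled strains were competed in YPD at 37°C for 24 hours, and gene amplicons from the start and end populations were read by 100-nucleotide paired-end sequencing. Darwinian fitness relative to wild type was derived from changes in genotype frequencies. Genotypes required ≥ 100 starting reads, and estimates < 0.5 were set to 0.5.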

Compared with C5U C46A C66U, C5U C33G A36U is lower in yeast fitness: 0.663 for the first, at most 0.5 for the second.

Going from C5U C24A A65U to C5U G18C A65U, the yeast fitness falls from 0.733 to 0.601.

C5U C22U A37U G68U and C5U C31G G48C G58A cannot be ordered by yeast fitness: at most 0.5 for the first, at most 0.5 for the second.

Compared with C5U C30G C61U, C5U G25A A69C is higher in yeast fitness: at most 0.5 for the first, 0.728 for the second.

Compared with C5U C46G C62U C66G, C5U C29G C30A U64G A69C is lower in yeast fitness: 0.538 for the first, at most 0.5 for the second.

First: C5U G17C
Second: C5U C55U G56C C62U
The yeast fitness of the first is lower: 0.721 for the first, 0.932 for the second.

Going from C5U G39A A57C to C5U C30A A42U, the yeast fitness falls from 0.656 to 0.59.

Going from C5U G10C A21U C22U C27U U32C C46U C61G to C5U C31U C61A, the yeast fitness rises from at most 0.5 to 0.552.

Compared with C5U C30U A40U, C5U C27G G38U is lower in yeast fitness: 0.567 for the first, at most 0.5 for the second.

Compared with C5U C27A A42U G48A C49G C60A, C5U C34G A45C C66G is lower in yeast fitness: 0.592 for the first, at most 0.5 for the second.

C5U G6C G39A A45U C46G A57C and C5U G10A G38C cannot be ordered by yeast fitness: at most 0.5 for the first, at most 0.5 for the second.

C5U C34U C49G G52C C55U C62G and C5U G10A C62G C66G cannot be ordered by yeast fitness: at most 0.5 for the first, at most 0.5 for the second.

First: C5U G9A C34U C46G C49U
Second: C5U C29G G44A A57U
The yeast fitness of the first is higher: 0.513 for the first, at most 0.5 for the second.

Compared with C5U C22U A45G, C5U G17A A20G C55A G67A A70G is lower in yeast fitness: 0.666 for the first, at most 0.5 for the second.

First: C5U C33G C46A C66A
Second: C5U C24U G44C C60A
The yeast fitness of the first is lower: at most 0.5 for the first, 0.527 for the second.

C5U C29G C49U A69U and C5U C27U A37G A40C U47A cannot be ordered by yeast fitness: at most 0.5 for the first, at most 0.5 for the second.

First: C5U G38C C46U C60U
Second: C5U C29G C34G
The yeast fitness of the first is lower: at most 0.5 for the first, 0.542 for the second.

C5U C31U G50A U54C C55G and C5U C24G C31G C61G cannot be ordered by yeast fitness: at most 0.5 for the first, at most 0.5 for the second.

C5U C29A A65C and C5U G17U A70U cannot be ordered by yeast fitness: at most 0.5 for the first, at most 0.5 for the second.

First: C5U G10C A14G C46G C62U
Second: C5U C22U G44C
The yeast fitness of the first is lower: 0.593 for the first, 0.73 for the second.

Compared with C5U C60A, C5U C60G is higher in yeast fitness: 0.585 for the first, 0.627 for the second.

Going from C5U G12A U47G C49U G68C to C5U C31U G39A A57C, the yeast fitness rises from at most 0.5 to 0.574.

First: C5U G23A A36G
Second: C5U C24A G41A A69C
The yeast fitness of the first is higher: 0.618 for the first, at most 0.5 for the second.

Going from C5U C22U C62U to C5U G10A C34U G68U A69U, the yeast fitness falls from 0.66 to 0.505.

C5U G10A A21G A40U and C5U C31G A40G A45G C46G G48A cannot be ordered by yeast fitness: at most 0.5 for the first, at most 0.5 for the second.

Compared with C5U G10A C27G A57G, C5U G10C C34A A57U G67C is lower in yeast fitness: 0.541 for the first, at most 0.5 for the second.

First: C5U C66U
Second: C5U G9A A21G U53A
The yeast fitness of the first is higher: 0.877 for the first, at most 0.5 for the second.

First: C5U C31U C33U C34G A40C G63A
Second: C5U C31G C66U
The yeast fitness of the first is lower: at most 0.5 for the first, 0.736 for the second.

Compared with C5U G17C A43C C49G, C5U C49U C66U is higher in yeast fitness: at most 0.5 for the first, 0.887 for the second.

First: C5U C24U U32C
Second: C5U G10A C27G
The yeast fitness of the first is higher: 0.72 for the first, at most 0.5 for the second.

Compared with C5U G9C A42G, C5U C22U A37U G67A is lower in yeast fitness: 0.626 for the first, at most 0.5 for the second.

First: C5U G25C
Second: C5U G25A
The yeast fitness of the first is higher: 0.997 for the first, 0.891 for the second.

First: C5U C24G A37U G56A A65C
Second: C5U C29U A45U
The yeast fitness of the first is lower: at most 0.5 for the first, 0.924 for the second.

Going from C5U C31G G68C to C5U G9A A21G C55U, the yeast fitness falls from 0.645 to at most 0.5.

Compared with C5U C55A G68C, C5U G39A C55U is higher in yeast fitness: at most 0.5 for the first, 0.614 for the second.

Going from C5U C29U A43U to C5U C49U G67C, the yeast fitness falls from 0.89 to 0.608.

Compared with C5U C24A C33U U47C G63A G67U, C5U C22U A37U is lower in yeast fitness: 0.718 for the first, 0.535 for the second.

First: C5U G25A A70C
Second: C5U C24A C33U A70U
The yeast fitness of the first is higher: 0.796 for the first, at most 0.5 for the second.

Compared with C5U G18C C22A U54A A65G, C5U G23A C27G C31G G50C G58C is higher in yeast fitness: at most 0.5 for the first, 0.557 for the second.

First: C5U C33A G39C G51C C62U A69C
Second: C5U C27U A37C
The yeast fitness of the first is higher: 0.543 for the first, at most 0.5 for the second.

First: C5U G9A A20G
Second: C5U C34G C55A G63C
The yeast fitness of the first is higher: 0.663 for the first, at most 0.5 for the second.

C5U G9C A36U C60G and C5U C30G C31A G63C cannot be ordered by yeast fitness: at most 0.5 for the first, at most 0.5 for the second.

First: C5U C34A G63A
Second: C5U C31G C33G C34U G68A
The yeast fitness of the first is lower: at most 0.5 for the first, 0.671 for the second.

First: C5U C22U C33U
Second: C5U C46G G52C C62G C66U
The yeast fitness of the first is higher: 0.561 for the first, at most 0.5 for the second.

C5U G25A A40C and C5U C30U G44C G67C cannot be ordered by yeast fitness: at most 0.5 for the first, at most 0.5 for the second.

Going from C5U C34A G39C G52A G58A to C5U C22G C30U C33G A69G, the yeast fitness rises from at most 0.5 to 0.552.

C5U C33G C49A and C5U G23A C46G C49G cannot be ordered by yeast fitness: at most 0.5 for the first, at most 0.5 for the second.

Compared with C5U C31G U32C A37C G50C A69C, C5U C22U A36G is higher in yeast fitness: at most 0.5 for the first, 0.749 for the second.

Going from C5U C27G C33G G41C C61A to C5U C34U A42U, the yeast fitness rises from at most 0.5 to 0.529.

C5U C22U C31U C49A U59C and C5U G10A A20G A36U A43C cannot be ordered by yeast fitness: at most 0.5 for the first, at most 0.5 for the second.

C5U C34A A36G and C5U C34A C49A U59G cannot be ordered by yeast fitness: at most 0.5 for the first, at most 0.5 for the second.

First: C5U G18C C22U G50A G52C
Second: C5U G17C U26G
The yeast fitness of the first is lower: at most 0.5 for the first, 0.511 for the second.

Going from C5U C34U A65U to C5U C31G C33G, the yeast fitness rises from 0.565 to 0.579.

Going from C5U G18C to C5U C29U A45C C60A, the yeast fitness falls from 0.721 to at most 0.5.

First: C5U C24U A42C A57U
Second: C5U C30G G56C
The yeast fitness of the first is higher: 0.534 for the first, at most 0.5 for the second.

First: C5U C33G C55U
Second: C5U C24G A40C A69C
The yeast fitness of the first is lower: at most 0.5 for the first, 0.522 for the second.

Going from C5U C29U A43G G48C C55A to C5U C31U G48C, the yeast fitness rises from at most 0.5 to 0.682.

First: C5U G9C U64A
Second: C5U C30U A37G
The yeast fitness of the first is lower: 0.577 for the first, 0.64 for the second.

First: C5U C46A
Second: C5U C46U
The yeast fitness of the first is lower: 1 for the first, 1.07 for the second.

First: C5U C55G
Second: C5U G10C A21U C22U U32C C46U C61G
The yeast fitness of the first is higher: 0.676 for the first, at most 0.5 for the second.

Going from C5U C49U U64A to C5U C34G A45U, the yeast fitness rises from at most 0.5 to 0.534.

C5U G25A G51C G56C A69U and C5U G23A U35A cannot be ordered by yeast fitness: at most 0.5 for the first, at most 0.5 for the second.

Going from C5U G17C C46A to C5U C33U C49G A65C, the yeast fitness falls from 0.556 to at most 0.5.

Compared with C5U G6A C31G G50C U54C, C5U C24U C46G A65C is higher in yeast fitness: at most 0.5 for the first, 0.537 for the second.

Compared with C5U C31G, C5U C22U G23C A36G G67A is lower in yeast fitness: 0.918 for the first, at most 0.5 for the second.

Going from C5U C22G G50C to C5U C34G A65C, the yeast fitness rises from at most 0.5 to 0.525.

Compared with C5U G10C G39C G51A, C5U C29U A69U is higher in yeast fitness: at most 0.5 for the first, 0.72 for the second.

C5U G9C A15C G38C C49G G68C and C5U G10A U54C A57G cannot be ordered by yeast fitness: at most 0.5 for the first, at most 0.5 for the second.

C5U C34A G50C and C5U C22U C31G C33G C34U G68A cannot be ordered by yeast fitness: at most 0.5 for the first, at most 0.5 for the second.

Going from C5U C24U A42C A57U C62A to C5U G6C U19C G25C U28G C62A, the yeast fitness rises from at most 0.5 to 0.747.

Compared with C5U G10C C33U C46G, C5U C27G U32A is higher in yeast fitness: at most 0.5 for the first, 0.561 for the second.

C5U C24G C30G A36U C55U A69C and C5U G17C C30G U59A cannot be ordered by yeast fitness: at most 0.5 for the first, at most 0.5 for the second.

C5U C27U U28G C33G A36G and C5U G17C C30G C55G cannot be ordered by yeast fitness: at most 0.5 for the first, at most 0.5 for the second.

C5U C33G C34G C46U and C5U C24U A42C A57U G63C cannot be ordered by yeast fitness: at most 0.5 for the first, at most 0.5 for the second.

C5U G17A A36U U47A and C5U C27A G41C A57U cannot be ordered by yeast fitness: at most 0.5 for the first, at most 0.5 for the second.

C5U C22U C33U C61G and C5U G12A A40U A45G C60A cannot be ordered by yeast fitness: at most 0.5 for the first, at most 0.5 for the second.

C5U G10A A36G G44C and C5U G12C A21C C24A G41C G50A U53A cannot be ordered by yeast fitness: at most 0.5 for the first, at most 0.5 for the second.

C5U C34A U53A A57U A65U and C5U C24G A42C U53G cannot be ordered by yeast fitness: at most 0.5 for the first, at most 0.5 for the second.

Going from C5U C31G G56C to C5U C30U A45U, the yeast fitness rises from 0.527 to 0.701.

Compared with C5U C22G C66G, C5U G12C A21C C24A G41C U53A is lower in yeast fitness: 0.547 for the first, at most 0.5 for the second.

First: C5U C55U G56C
Second: C5U C29A U35G C46U U54G
The yeast fitness of the first is higher: 0.746 for the first, at most 0.5 for the second.

C5U G10A C27G U35G G44A and C5U C34A A36G G63A cannot be ordered by yeast fitness: at most 0.5 for the first, at most 0.5 for the second.

Going from C5U C24U A42C to C5U C55A A57C, the yeast fitness falls from 0.746 to at most 0.5.

With C5U G10A A20C G41A C46G G48A U54C C55U A70C the yeast fitness was 0.647.
